Laboratory results as given in ChEMBL document CHEMBL4823286, “Synthesis and evaluation of novel 2,4-diaminopyrimidines bearing a sulfoxide moiety as anaplastic lymphoma kinase (ALK) inhibition agents” (Bioorg Med Chem Lett, 2021).
pIC50: −log10 of the molar value.

Columns and labels:
[1] = system: BaF3; experiment: Antiproliferative activity against mouse BaF3 cells overexpressing ALK assessed as inhibition of cell proliferation measured by CCK8 assay; type: functional, cell-based
In short: (§1)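 Cell proliferation inhibition; IC50 given as mean ± SD of three independent experiments.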

[2] = system: NCI-H2228; experiment: Antiproliferative activity against human NCI-H2228 cells assessed as inhibition of cell proliferation measured by CCK8 assay; type: functional, cell-based; in short: as §1

Compound	pIC50 [1]	pIC50 [2]
CC[S+]([O-])c1cc(Cl)ccc1Nc1nc(Nc2ccc(N3CCN(C)CC3)cc2OC)ncc1Cl (centres undefined)	6.89	6.87
CC[S+]([O-])c1cc(F)ccc1Nc1nc(Nc2ccc(N3CCC(N(C)C)CC3)cc2OC)ncc1Cl (centres undefined)	7.10	6.47
